Data on eight compounds can be found in article PMC10433466 (ACS Omega, 2023).

Series [1] concerns P. aeruginosa PA86052. Put plainly: Checkerboard assay with BLs. It counts as cell-based.
Series [2] concerns P. aeruginosa PA108590. The series can be described thus: Checkerboard assay with BLs. It counts as cell-based.
The test system of a further series is P. aeruginosa PA107092. The series can be described thus: Checkerboard assay with BLs. The class given is cell-based.
A further series has as its system P. aeruginosa PA88949. Put plainly: Checkerboard assay with BLs. It counts as cell-based.
Another series has as its system P. aeruginosa PA109084. The series can be described thus: Checkerboard assay with BLs. It counts as cell-based.
Series [3] concerns P. aeruginosa PA86052. The series can be described thus: Potentiation of BL/BLI. The class given is cell-based. In a few lines: (§1)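 Checkerboard in CAMHB: the antibiotic or BL/BLI was twofold serially diluted on one axis and the adjuvant on the other. The inoculum was prepared as for MIC (0.5 McFarland, 1:50, about 5 × 10^5 cfu/mL) and plates ran at 37 °C overnight, with turbidity read at 595 nm. Each FIC is combination MIC over single-agent MIC, and FICI is their sum: ≤0.5 synergy, 0.5–4 additive, >4 antagonism. Runs were done at least twice.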

The subject of series [4] is P. aeruginosa PA108590. The series can be described thus: Potentiation of BL/BLI. It counts as cell-based. In a few lines: as §1
Series [5] deals with P. aeruginosa PAO1. Put plainly: Outer membrane permeabilization assay. It counts as cell-based. The following applies: NPN 10 μM. In a few lines:
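PAO1 suspension (OD600 0.4–0.6) was incubated with NPN (10 μM final) in 5 mM HEPES, 5 mM glucose and 5 μM CCCP for 30 min at room temperature in the dark. Test compound was then added at varying concentrations, and fluorescence (ex 350 / em 420 nm) was recorded every 30 s.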

In series [6] the test system is P. aeruginosa PAO1. The series can be described thus: Checkerboard assay, antibiotic potentiation. The class given is cell-based. The following applies: PMBN (7 μM) vs 2c 8 μg/mL (2 μM). In a few lines:
as §1

For series [7], the system named is P. aeruginosa PAO1. The following applies: cited from earlier work.
Series [8] has as its system P. aeruginosa PAO1. Put plainly: Antimicrobial susceptibility assay. It counts as cell-based. Particulars: Pseudomonas aeruginosa, PAO1, read-out: minimum inhibitory concentration (MIC). In a few lines: (§2)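 Broth microdilution following CLSI guidance. An overnight culture was adjusted in saline to 0.5 McFarland, diluted 1:50 in CAMHB and inoculated at about 5 × 10^5 cfu/mL final. Agents were twofold serially diluted in CAMHB, mixed with equal volumes of inoculum and held at 37 °C overnight. MIC was the lowest concentration without visible turbidity, read at 595 nm. Runs were done at least twice and repeated if outside twofold agreement.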

In another series the test system is A. baumannii ATCC 17978. Put plainly: Antimicrobial susceptibility assay. It counts as cell-based. The following applies: Acinetobacter baumannii, ATCC17978, read-out: minimum inhibitory concentration (MIC). In a few lines:
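CLSI broth microdilution. Overnight culture adjusted in saline to 0.5 McFarland, then diluted 1:50 in cation-adjusted Mueller Hinton broth to about 5 × 10^5 cfu/mL final. Test compound twofold serially diluted in the same broth, mixed with an equal volume of inoculum, incubated at 37 °C overnight. MIC is the lowest concentration without visible turbidity (595 nm). Run at least twice; repeated if outside twofold agreement.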

In another series the test system is E. coli ATCC 25922. Put plainly: Antimicrobial susceptibility assay. The class given is cell-based. The following applies: Escherichia coli, ATCC25922, read-out: minimum inhibitory concentration (MIC). In a few lines:
as §2

Series [9] has as its system P. aeruginosa PAO1. The series can be described thus: Checkerboard RIF potentiation in CAMHB and Mg2+-supplemented CAMHB. The class given is cell-based. The following applies: RIF alone. In a few lines: as §1
[10] abbreviates: ATM/AVI in the presence of 8 μg/mL compound 3 (3.5 μM) or PMBN (7 μM).
[11] abbreviates: ATM/AVI with 8 μg/mL compound 3 (3.5 μM) or PMBN (7 μM).
Where [12] appears, read: CAZ/AVI in the presence of 8 μg/mL compound 3 (3.5 μM) or PMBN (7 μM).
[13] abbreviates: CAZ/AVI with 8 μg/mL compound 3 (3.5 μM) or PMBN (7 μM).
Setting [14] is: CTZ/TAZ in the presence of 8 μg/mL compound 3 (3.5 μM) or PMBN (7 μM).
Setting [15] is: CTZ/TAZ with 8 μg/mL compound 3 (3.5 μM) or PMBN (7 μM).
The mark [16] stands for this setting: IMI/REL in the presence of 8 μg/mL compound 3 (3.5 μM) or PMBN (7 μM).
[17] abbreviates: IMI/REL with 8 μg/mL compound 3 (3.5 μM) or PMBN (7 μM).
Where [18] appears, read: MER/VAB in the presence of 8 μg/mL compound 3 (3.5 μM) or PMBN (7 μM).
The mark [19] stands for this setting: MER/VAB with 8 μg/mL compound 3 (3.5 μM) or PMBN (7 μM).

In brackets after ≈: the same amount, converted by molar mass. Several values for one entry are separate records, joined by “and”; a condition that tells them apart may be missing. Identical values can stand only once.

Consider `CC(C)(O/N=C(\C(=O)N[C@@H]1C(=O)N2C(C(=O)[O-])=C(C[n+]3ccccc3)CS[C@H]12)c1csc(N)n1)C(=O)O` [CAZ, ceftazidime], for which the MICBL in the series on P. aeruginosa PA86052 [1] (CAZ alone) was 64 µg/mL; in the series on P. aeruginosa PA108590 [2] (CAZ alone), 64 µg/mL; in the series with P. aeruginosa PA107092 (CAZ alone) it was 128 µg/mL.

Take `C[C@@H](O)[C@H]1C(=O)N2C(C(=O)O)=C(SCCN=CN)C[C@H]12` [IMI, imipenem]: the MICBL in the series on P. aeruginosa PA86052 [1] (IMI alone) was 64 µg/mL and 32 µg/mL; in the series on P. aeruginosa PA108590 [2] (IMI alone), 32 µg/mL; in the series with P. aeruginosa PA88949 (IMI alone), 64 µg/mL; in the series on P. aeruginosa PA107092 (IMI alone), 32 µg/mL; with P. aeruginosa PA109084 (IMI alone), 16 µg/mL.

As for polymyxin B nonapeptide [PMBN], the “MICBL/BLI [MIC with 3 or PMBN]” value turned out to be 0.0625 µg/mL in the series on P. aeruginosa PA86052 [3] (setting [10]); 0.25 µg/mL with P. aeruginosa PA86052 [3] (setting [12]); 0.0625 µg/mL with P. aeruginosa PA86052 [3] (setting [14]); 0.125 µg/mL with P. aeruginosa PA86052 [3] (setting [16]); 0.0312 µg/mL with P. aeruginosa PA86052 [3] (setting [18]); 2 µg/mL in the series on P. aeruginosa PA108590 [4] (setting [10]). In addition, the “MICBL/BLI [MIC with 3 or PMBN]” value is 4 µg/mL in the series on P. aeruginosa PA108590 [4] (setting [12]), 2 µg/mL with P. aeruginosa PA108590 [4] (setting [14]), 1 µg/mL in the series with P. aeruginosa PA108590 [4] (setting [16]) and 4 [4] μg/mL in the series on P. aeruginosa PA108590 [4] (setting [18]). Further, the fold potentiation is on record as 1024 fold in the series on P. aeruginosa PA86052 [3] (setting [11]); 512 fold in the series with P. aeruginosa PA86052 [3] (setting [13]); 128 fold with P. aeruginosa PA86052 [3] (setting [15]); 512 fold with P. aeruginosa PA86052 [3] (setting [17]); 512 fold with P. aeruginosa PA86052 [3] (setting [19]); 16 fold with P. aeruginosa PA108590 [4] (setting [11]). The fold potentiation was determined as 32 fold in the series on P. aeruginosa PA108590 [4] (setting [13]), 2 fold in the series on P. aeruginosa PA108590 [4] (setting [15]), 32 fold in the series with P. aeruginosa PA108590 [4] (setting [17]) and 1 fold with P. aeruginosa PA108590 [4] (setting [19]). Further, in the series with P. aeruginosa PAO1 [5], the “NPN fluorescence (OM permeabilization)” value is given as “increased fluorescence”. Also, in the series on P. aeruginosa PAO1 [6], the “MIN potentiation relative to trimer 2c” value was 4 fold.

`NC[C@H]1O[C@H](O[C@H]2[C@H](O)[C@@H](O[C@H]3O[C@H](CO)[C@@H](O)[C@H](N)[C@H]3O)[C@H](N)C[C@@H]2N)[C@H](N)C[C@@H]1O` [TOB, tobramycin]: the “synergy with NOV, RIF, MIN, LEV, CAZ” value in the series with P. aeruginosa PAO1 [7] is reported as “did not synergize”. For the same compound, the MIC with P. aeruginosa PAO1 [8] came out at 0.5 µg/mL (≈ 1.07 µM); in the series on A. baumannii ATCC 17978, 0.5 µg/mL (≈ 1.07 µM); in the series on E. coli ATCC 25922, 2 µg/mL (≈ 4.28 µM).

Regarding `CO[C@H]1/C=C/O[C@@]2(C)Oc3c(C)c(O)c4c(O)c(c(/C=N/N5CCN(C)CC5)c(O)c4c3C2=O)NC(=O)/C(C)=C\C=C\[C@H](C)[C@H](O)[C@@H](C)[C@@H](O)[C@@H](C)[C@H](OC(C)=O)[C@@H]1C` [RIF, rifampicin], the MICRIF in the series on P. aeruginosa PAO1 [9] (CAMHB) and with P. aeruginosa PAO1 [9] (CAMHB with 20 mM Mg2+) was 32 µg/mL each time.

`C[C@H]1[C@H](NC(=O)/C(=N\OC(C)(C)C(=O)O)c2csc(N)n2)C(=O)N1S(=O)(=O)O` [ATM, aztreonam]: the MICBL in the series with P. aeruginosa PA86052 [1] (ATM alone) and in the series on P. aeruginosa PA108590 [2] (ATM alone) was 32 µg/mL each time.

In the case of `C[C@@H](O)[C@H]1C(=O)N2C(C(=O)O)=C(S[C@@H]3CN[C@H](C(=O)N(C)C)C3)[C@H](C)[C@H]12` [MER, meropenem], the MICBL in the series with P. aeruginosa PA86052 [1] (MER alone) was 16 µg/mL; with P. aeruginosa PA108590 [2] (MER alone), 4 µg/mL and 8 µg/mL; in the series on P. aeruginosa PA88949 (MER alone), 16 µg/mL and 32 µg/mL; in the series on P. aeruginosa PA107092 (MER alone), 32 µg/mL and 64 µg/mL; in the series on P. aeruginosa PA109084 (MER alone), 16 µg/mL.

Take `Cn1c(N)c(NC(=O)NCCN)c[n+]1CC1=C(C(=O)O)N2C(=O)[C@@H](NC(=O)/C(=N\OC(C)(C)C(=O)[O-])c3nsc(N)n3)[C@H]2SC1` [CTZ, ceftolozane]: the MICBL with P. aeruginosa PA86052 [1] (CTZ alone) is 8 µg/mL and 4 µg/mL; in the series on P. aeruginosa PA108590 [2] (CTZ alone), 8 µg/mL and 4 µg/mL; in the series on P. aeruginosa PA88949 (CTZ alone), 4 µg/mL; in the series with P. aeruginosa PA107092 (CTZ alone), 4 µg/mL; in the series on P. aeruginosa PA109084 (CTZ alone) it was 8 µg/mL and 4 µg/mL.
